Activity calls are given as the source filed them. The rule behind the calls is not given here.
Tests used:
143B [1] = test: Cytotoxicity against human 143B cells assessed as reduction in cell viability at 25 uM after 24 hrs by cell-titer blue assay; assay type: functional, cell-based
143B [2] = test: Cytotoxicity against human 143B cells assessed as reduction in cell viability at 12.5 uM after 24 hrs by cell-titer blue assay; assay type: functional, cell-based
HOS [3] = test: Cell cycle arrest in human HOS cells assessed as accumulation at S phase after 24 hrs by propidium iodide-staining based flow cytometry (reference value: 37.1 +/- 1.6%); assay type: functional
HOS [4] = test: Cell cycle arrest in human HOS cells assessed as accumulation at G1 phase after 24 hrs by propidium iodide-staining based flow cytometry (reference value: 47.8 +/- 0.7%); assay type: functional
143B [5] = test: Cell cycle arrest in human 143B cells assessed as accumulation at G2 phase after 24 hrs by propidium iodide-staining based flow cytometry (reference value: 17.2 +/- 2.3%); assay type: functional
143B [6] = test: Cell cycle arrest in human 143B cells assessed as accumulation at S phase after 24 hrs by propidium iodide-staining based flow cytometry (reference value: 26.6 +/- 0.4%); assay type: functional
MG-63 [7] = test: Cell cycle arrest in human MG63 cells assessed as accumulation at G2 phase after 24 hrs by propidium iodide-staining based flow cytometry (reference value: 16.9 +/- 0.01%); assay type: functional
HOS [8] = test: Cell cycle arrest in human HOS cells assessed as accumulation at G2 phase after 24 hrs by propidium iodide-staining based flow cytometry (reference value: 15.1 +/- 0.97%); assay type: functional
143B [9] = test: Cell cycle arrest in human 143B cells assessed as accumulation at G1 phase after 24 hrs by propidium iodide-staining based flow cytometry (reference value: 56.2 +/- 2.7%); assay type: functional
[10] = target: T1, Fatty-acid amide hydrolase 1 (Sus scrofa, UniProt Q9TUI8); test: Drug metabolism in pig forebrain membranes assessed as FAAH-mediated 10,11-EDP formation by measuring hydrolysis rate per mg protein at 20 uM after 40 mins by LC-MS/MS analysis; assay type: ADME, cell membranes, Membrane
T1 sequence (Q9TUI8 whole entry): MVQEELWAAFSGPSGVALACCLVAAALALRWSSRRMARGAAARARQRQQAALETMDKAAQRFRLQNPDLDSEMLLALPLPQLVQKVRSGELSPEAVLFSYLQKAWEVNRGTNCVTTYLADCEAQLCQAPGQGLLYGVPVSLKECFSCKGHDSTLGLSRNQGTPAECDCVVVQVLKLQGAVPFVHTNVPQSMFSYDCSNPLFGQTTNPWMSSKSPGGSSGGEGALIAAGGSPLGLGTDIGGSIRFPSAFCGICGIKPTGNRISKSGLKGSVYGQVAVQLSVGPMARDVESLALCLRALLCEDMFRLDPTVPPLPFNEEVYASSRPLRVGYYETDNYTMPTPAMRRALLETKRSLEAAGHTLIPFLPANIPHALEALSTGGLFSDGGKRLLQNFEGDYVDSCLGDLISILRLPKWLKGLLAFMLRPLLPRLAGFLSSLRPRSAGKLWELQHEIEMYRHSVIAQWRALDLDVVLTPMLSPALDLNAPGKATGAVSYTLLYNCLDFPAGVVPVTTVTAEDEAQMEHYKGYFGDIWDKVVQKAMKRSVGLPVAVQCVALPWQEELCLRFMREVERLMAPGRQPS
In short: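 Each 0.5 mL reaction held 5 µg membrane protein in the same buffer with 20 µM amide. Reactions were stopped at 40 min with methanol containing 1 mM PMSF and centrifuged. The supernatant was run on C18 LC-MS/MS, negative ESI, MRM for 10,11-EDP (m/z 343.0).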

MG-63 [11] = test: Induction of apoptosis in human MG63 cells at 12.5 by Annexin V-FITC/propidium iodide double staining based flow cytometry relative to control; assay type: functional
HUVEC [12] = test: Cytotoxicity against HUVEC assessed as reduction in cell viability at 1 uM after 24 hrs by cell-titer blue assay; assay type: cell-based; settings: human
HUVEC [13] = test: Anti-angiogenic activity in HUVEC assessed as inhibition of tube formation at 0.5 to 1 uM after 5 hrs by fluorescent microscopy based matrigel assay; assay type: functional, cell-based; settings: Homo sapiens
In short: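 HUVEC at passage 2 were grown to 80% confluency, and 15,000 cells were plated on Matrigel pre-set 1 h at 37 °C. Cells got vehicle, 0.5 or 1 μM compound, with no-matrix and vinblastine controls, in duplicate wells for 5 h at 37 °C. After washing, cells were stained 30 min at 37 °C. Fluorescence images were scored for tube formation with an angiogenesis analyzer.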

143B [14] = test: Induction of apoptosis in human 143B cells at 12.5 by Annexin V-FITC/propidium iodide double staining based flow cytometry relative to control; assay type: functional
MG-63 [15] = test: Cell cycle arrest in human MG63 cells assessed as accumulation at S phase after 24 hrs by propidium iodide-staining based flow cytometry (reference value: 20.2 +/- 1.8%); assay type: functional
HOS [16] = test: Induction of apoptosis in human HOS cells at 12.5 by Annexin V-FITC/propidium iodide double staining based flow cytometry relative to control; assay type: functional
MG-63 [17] = test: Cell cycle arrest in human MG63 cells assessed as accumulation at G1 phase after 24 hrs by propidium iodide-staining based flow cytometry (reference value: 62.9 +/- 1.8%); assay type: functional
143B [18] = test: Induction of apoptosis in human 143B cells at 12.5 in presence of AM 630 by Annexin V-FITC/propidium iodide double staining based flow cytometry relative to control; assay type: functional
143B [19] = test: Antimigratory activity in human 143B cells at 5 uM measured after 10 hrs in presence of CB1 receptor antagonist rimonabant by wound-healing assay; assay type: functional, cell-based
143B [20] = test: Antimigratory activity in human 143B cells at 5 uM measured after 10 hrs by wound-healing assay; assay type: functional, cell-based
In short: (§1)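 A confluent monolayer of HOS, 143B or MG63 cells (DMEM, 10% FBS) was scratched with a pipette tip, then given fresh medium with 5 μM compound or vehicle at 37 °C, 5% CO₂. Images were taken every 2 h and wound area normalized to 100% at 0 h. Results are the ratio of wound remaining, treated to control, at 6 and 10 h.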

143B [21] = test: Induction of apoptosis in human 143B cells at 12.5 in presence of rimonabant by Annexin V-FITC/propidium iodide double staining based flow cytometry relative to control; assay type: functional
Cannabinoid receptor 1 = Cannabinoid receptor 1 (Homo sapiens, UniProt P21554); test: Agonist activity at N-terminal FLAG-tagged human CB1 receptor transfected in human HTLA cells assessed as induction of beta-arrestin-recruitment after 8 to 14 hrs by bright-glo luminescence based assay; assay type: functional, cell-based
Sequence of Cannabinoid receptor 1 (P21554 whole entry): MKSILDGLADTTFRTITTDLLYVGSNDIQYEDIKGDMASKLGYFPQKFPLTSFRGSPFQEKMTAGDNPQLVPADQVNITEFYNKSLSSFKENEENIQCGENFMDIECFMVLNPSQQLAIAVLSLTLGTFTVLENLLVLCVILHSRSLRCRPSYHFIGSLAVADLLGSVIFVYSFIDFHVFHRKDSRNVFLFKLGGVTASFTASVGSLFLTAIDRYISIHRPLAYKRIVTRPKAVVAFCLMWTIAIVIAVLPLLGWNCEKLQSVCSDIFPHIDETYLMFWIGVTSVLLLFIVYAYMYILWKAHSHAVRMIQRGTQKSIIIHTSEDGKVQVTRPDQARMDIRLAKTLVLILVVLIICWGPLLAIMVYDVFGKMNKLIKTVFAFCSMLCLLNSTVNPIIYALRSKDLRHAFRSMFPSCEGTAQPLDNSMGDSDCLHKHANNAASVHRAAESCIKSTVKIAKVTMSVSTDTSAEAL
In short: (§2)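 HTLA cells (DMEM, 10% FBS, puromycin 2 μg/mL, hygromycin B 100 μg/mL) were seeded at 20,000 per well on poly-L-lysine and transfected after 18–24 h with CNR1 or CNR2 Tango plasmid, 0.1 μg/well. After 36–48 h they were starved 4 h in 1% dialyzed FBS, or 30 min with 1 μM AUDA for epoxides. Log-dose compound was added for 8–14 h, then Bright-Glo luminescence read. RLU was normalized to % receptor response and fitted to a dose-response curve.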

Cannabinoid receptor 2 = Cannabinoid receptor 2 (Homo sapiens, UniProt P34972); test: Agonist activity at N-terminal FLAG-tagged human CB2 receptor transfected in human HTLA cells assessed as induction of beta-arrestin-recruitment after 8 to 14 hrs by bright-glo luminescence based assay; assay type: functional, cell-based; in short: as §2
Sequence of Cannabinoid receptor 2 (P34972 whole entry): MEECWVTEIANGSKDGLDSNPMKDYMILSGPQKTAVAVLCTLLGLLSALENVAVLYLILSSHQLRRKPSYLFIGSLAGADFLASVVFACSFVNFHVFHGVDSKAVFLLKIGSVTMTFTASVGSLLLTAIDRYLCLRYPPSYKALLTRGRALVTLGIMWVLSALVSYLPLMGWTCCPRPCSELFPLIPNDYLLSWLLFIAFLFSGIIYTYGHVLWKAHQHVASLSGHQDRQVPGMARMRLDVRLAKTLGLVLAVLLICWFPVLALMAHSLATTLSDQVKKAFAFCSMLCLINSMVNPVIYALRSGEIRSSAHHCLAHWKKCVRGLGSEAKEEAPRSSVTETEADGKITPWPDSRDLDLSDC

HOS [22] = test: Antimigratory activity in human HOS cells at 5 uM after 6 to 10 hrs by wound-healing assay; assay type: functional, cell-based; in short: as §1
MG-63 [23] = test: Antimigratory activity in human MG63 cells at 5 uM measured after 10 hrs by wound-healing assay; assay type: functional, cell-based; in short: as §1
MG-63 [24] = test: Antimigratory activity in human MG63 cells at 5 uM measured after 6 hrs by wound-healing assay; assay type: functional, cell-based; in short: as §1

SMILES | Activity (143B [1]) | Activity (143B [2]) | Activity (HOS [3]) [%] | Activity (HOS [4]) [%] | Activity (143B [5]) [%] | Activity (143B [6]) [%] | Activity (MG-63 [7]) [%] | Activity (HOS [8]) [%] | Activity (143B [9]) [%] | Drug metabolism [10] [pmol/min] | Activity (MG-63 [11]) [%] | Activity (HUVEC [12]) | Activity (HUVEC [13]) | Activity (143B [14]) [%] | Activity (MG-63 [15]) [%] | Activity (HOS [16]) [%] | Activity (MG-63 [17]) [%] | Activity (143B [18]) [%] | Activity (143B [20]) | Activity (143B [21]) [%] | further results
CC/C=C\CC1OC1C/C=C\C/C=C\C/C=C\C/C=C\CCC(=O)NCCO (configuration not stated) | Active | inactive | – | – | – | – | – | – | – | – | – | – | – | – | – | – | – | – | – | – | –
CC/C=C\C/C=C\C/C=C\CC1OC1C/C=C\C/C=C\CCC(=O)NC(C)CO (configuration not stated) | – | – | 24.3 | 55.8 | 8.1 | 41.8 | 12.5 | 20 | 50.1 | 0.99 | 17.5 | Non-Toxic | Active | 18.8 | 10.8 | 20.2 | 76.7 | – | – | – | –
CC/C=C\C/C=C\C/C=C\CC1OC1C/C=C\C/C=C\CCC(=O)NCCCO (configuration not stated) | – | – | 20.7 | 62.2 | 23.7 | 24 | 17.5 | 17.1 | 52.2 | – | 15.2 | Non-Toxic | Active | 25.7 | 19 | 17.1 | 63.5 | – | – | – | –
CC/C=C\C/C=C\C/C=C\CC1OC1C/C=C\C/C=C\CCC(=O)NCCO (configuration not stated) | Active | Active | 20.3 | 67.2 | 21.1 | 28.9 | 14.4 | 12.4 | 50.7 | 30 | 26.6 | Non-Toxic | Active | 17.92 | 17.9 | 31.1 | 67.7 | 10.9 | Active | 7.44 | Activity (143B [19]): inactive; EC50 (Cannabinoid receptor 1): 0.43 nM; EC50 (Cannabinoid receptor 2): 22.5 nM
CC/C=C\C/C=C\C/C=C\CC1OC1C/C=C\C/C=C\CCC(=O)NC1CC1 (configuration not stated) | – | – | 30.5 | 54.4 | 22.9 | 22.9 | 16.9 | 15.1 | 54.2 | 5.17 | 17.1 | Non-Toxic | Active | 21.3 | 23.1 | 27.2 | 59.6 | – | – | – | –
CCC1OC1C/C=C\C/C=C\C/C=C\C/C=C\C/C=C\CCC(=O)NCCO (configuration not stated) | Active | inactive | – | – | – | – | – | – | – | – | – | – | – | – | – | – | – | – | – | – | –
CC/C=C\C/C=C\CC1OC1C/C=C\C/C=C\C/C=C\CCC(=O)NCCO (configuration not stated) | Active | Active | – | – | – | – | – | – | – | – | 16.9 | – | – | 9.95 | – | 19.6 | – | 9.2 | inactive | 13.03 | Activity (HOS [22]): inactive; Activity (MG-63 [23]): Active; Activity (MG-63 [24]): inactive
CC/C=C\C/C=C\C/C=C\C/C=C\CC1OC1C/C=C\CCC(=O)NCCO (configuration not stated) | Active | Active | – | – | – | – | – | – | – | – | 16.4 | – | – | 8.75 | – | 17.1 | – | 10.1 | inactive | 14.6 | Activity (HOS [22]): inactive; Activity (MG-63 [23]): Active
